RGS4 pot = RGS4 potentiation or activation. B-score at 10 µM. HEK293 M3R/inducible RGS4, carbachol calcium flux Fluo4; stronger effect = lower value. 310,000 compounds, 0.92% hits;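 active = B-score of the integrated calcium signal more than 4 SD below the library mean, with starting fluorescence not abnormally high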;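 also: negative B-score means reduced calcium response which marks RGS4 activation or potentiation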
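System – HEK293 FlpIn-TREx cells, stable M3R, doxycycline-inducible RGS4 · Reagent – ECmax carbachol challenge · Times – compound preincubation 20 min at room temperature before agonist · Technique – Fluo4 fluorescence kinetic imaging of calcium · Measure – B score of integrated Fluo4 ratio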
MrgX1 agonist = human MrgX1 receptor agonism, primary screen. Q96LB2. MrgX1-HEK293 cells, Fluo-4 calcium fluorescence, agonist mode; stronger effect = higher value. B-score at 10 µM. 310,000 compounds, 0.44% hits. AID 588627;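 active = calcium response B-score plate-corrected fluorescence ratio at least 3 library SD, with starting fluorescence B-score inside 5 SD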
Target sequence (Q96LB2 whole entry, looked up): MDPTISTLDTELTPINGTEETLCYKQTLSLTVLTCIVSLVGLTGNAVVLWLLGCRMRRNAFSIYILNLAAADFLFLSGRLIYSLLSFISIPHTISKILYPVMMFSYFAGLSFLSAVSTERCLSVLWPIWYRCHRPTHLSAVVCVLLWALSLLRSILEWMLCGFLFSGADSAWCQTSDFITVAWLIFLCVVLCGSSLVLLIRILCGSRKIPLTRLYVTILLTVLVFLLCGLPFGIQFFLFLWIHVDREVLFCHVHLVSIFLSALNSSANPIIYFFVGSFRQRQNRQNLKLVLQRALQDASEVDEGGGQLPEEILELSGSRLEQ
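Assay system: stable human MrgX1 HEK293 cell line. Quantity: 15,000 cells per well. Schedule: cells plated overnight, dye loaded 0.5 h 37 °C, 0.5 h room temperature. Detection: Fluo-4 NW calcium-flux fluorescence, kinetic read. Read-out basis: peak-minus-minimum fluorescence over baseline, converted to B scores. Control set: positive and negative control wells on each plate.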
MrgX1 antag = blocks BAM8-22 activation of human MrgX1 receptor; Q96LB2; MRGX1-HEK293 calcium flux, Fluo-4, BAM8-22 antagonism; stronger effect = lower value; B-score at 10 µM; 310,000 compounds, 1.3% hits;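 active = calcium-response B-score plate-corrected more than 3 library SD below zero, starting fluorescence within 5 deviations, no agonist response on first addition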;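 also: peak minus trough fluorescence over baseline after final BAM8-22 challenge near maximal dose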
MrgX1 PAM = human MrgX1 positive allosteric modulation, primary screen. Q96LB2. MrgX1-HEK293, Fluo-4 calcium flux, FDSS; stronger effect = higher value. B-score at 10 µM. 310,000 compounds, 0.63% hits;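 active = plate-corrected calcium response at least 3 library SD above typical, normal starting fluorescence, not activating the receptor alone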;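 also: compound read alongside a low EC10 to EC30 dose of BAM8-22 agonist; peak minus trough fluorescence over baseline measured at the second addition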
RGS4 inh = human RGS4 inhibition. P49798. HEK293 M3R/RGS4 inducible, Fluo-4 calcium flux; stronger effect = higher value; triggered by carbachol at its EC20. B-score at 10 µM. 310,000 compounds, 0.45% hits;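 active = B-score, a plate-corrected calcium signal, over three deviations above library mean, with baseline fluorescence within five deviations of library mean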;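 also: RGS4 expression induced by doxycycline in cells with stable M3 receptor; B-score is computed from the integrated fluorescence ratio over baseline after carbachol; higher B-score means a larger calcium signal and so more RGS4 inhibition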
Target sequence (P49798 whole entry, looked up): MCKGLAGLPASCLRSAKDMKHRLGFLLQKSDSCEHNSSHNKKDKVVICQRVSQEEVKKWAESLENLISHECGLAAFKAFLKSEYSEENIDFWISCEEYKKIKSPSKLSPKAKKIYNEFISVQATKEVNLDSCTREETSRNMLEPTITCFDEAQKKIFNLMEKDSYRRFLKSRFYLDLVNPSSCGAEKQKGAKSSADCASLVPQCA
RGS4 block valid = validation of RGS4 inhibitors; shares compounds with RGS4 inh; HEK293 M3R/RGS4, carbachol calcium Fluo-4 fluorescence; carbachol added at its EC20; 0 = buffer wells, 100 = carbachol control; calcium response, % at 10 µM; 1,700 compounds, 65% hits; AID 492999;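 active = duplicate-averaged calcium response above the buffer-only control mean plus 5 SD of those controls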;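 also: integrated fluorescence ratio F max minus min over baseline F0; higher response in RGS4-induced cells means RGS4 inhibition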
M3R Ca ctr = counter-screen for RGS4 inhibitors: effect in non-induced cells | shares compounds with RGS4 inh | HEK293 M3R non-induced, carbachol calcium Fluo-4; submaximal (EC20) carbachol stimulus; buffer wells 0%, carbachol control wells 100% | activity (percent), % at 10 µM | 1,900 compounds, 20% hits; call rule not given here;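 also: RGS4 induction absent so cells express M3R without RGS4; higher means more calcium signal and flags a non-specific hit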
RGS4 inh ctr2 = second counter-screen for RGS4 inhibitors: non-induced cells without carbachol. shares compounds with RGS4 inh. HEK293 M3R/RGS4 non-induced, Fluo-4 calcium, no carbachol; normalised: buffer wells 0%, carbachol wells 100%. calcium response (agonist-mode artifact), % at 10 µM. 1,900 compounds, 22% hits. AID 493001;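 active = duplicate-averaged calcium rise in uninduced cells above buffer wells' mean plus 5 SD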
* = called active by the depositor; i = inactive; . = no result shown. Most compounds without a hit are left out; they make up all but 3.5% or so of the library.

SMILES | RGS4 pot | MrgX1 agonist | MrgX1 antag | MrgX1 PAM | RGS4 inh | RGS4 block valid | M3R Ca ctr | RGS4 inh ctr2
O=C(CN(c1ccc2c(c1)OCCO2)S(=O)(=O)c1ccccc1)N1CCN(Cc2ccccc2)CC1 | i | i | i | i | i | . | . | .
O=C(CCN1CCOCC1)c1ccc2c(c1)OCCO2 | i | i | i | i | 21* | 20%* | i | 18%*
Cn1ncc2c(N3CCN(c4ccc(Cl)c(Cl)c4)CC3)ncnc21 | i | i | i | i | 5.7* | 9.5%* | i | i
Cc1noc(/C=C/c2ccccn2)c1[N+](=O)[O-] | i | i | i | i | 6.8* | 27%* | 30%* | i
O=C(Oc1cccc2cccnc12)c1ccc(Br)o1 | i | i | i | i | 4.7* | 42%* | i | i
O=C(CSc1ncccn1)NNC(=O)c1ccccc1 | i | i | i | i | i | . | . | .
CC(=O)c1cccc(NC(=O)CSc2nnnn2C2CCCC2)c1 | i | . | . | . | i | . | . | .
O=C1OC(c2ccc(F)cc2)=C/C1=C\c1ccc(O)cc1 | i | i | i | i | i | . | . | .
O=C(CN1CCCCC1)N1CCCc2ccccc21 | i | i | i | i | i | . | . | .
Cc1ccnc(NC(=O)CCC(=O)N(CC(=O)NC(C)(C)C)c2ccc(F)c(Cl)c2)c1 | i | i | i | i | i | . | . | .
CC(=O)Nc1nc(-c2ccc3ccccc3c2)cs1 | i | i | i | i | 5.1* | i | i | i
CNc1cc(C)c(C#N)c2nc3ccccc3n12 | i | i | i | i | i | . | . | .
O=C1C=C(NC2=CC3OC(c4ccccc4)OCC3OC2=O)CCC1 (centres undefined) | i | i | i | i | 7.7* | 36%* | i | i
COc1ccc(S(=O)(=O)Cc2ccc(C(=O)NCc3ccccc3OC)o2)cc1 | i | i | i | i | i | . | . | .
O=[N+]([O-])c1ccc(N/N=C/c2ccc(OCc3cccc4ccccc34)cc2)nc1 | i | i | i | i | i | . | . | .
COC(=O)c1c(C)c(OC(=O)c2c(C)cc(O)c(C=O)c2O)cc(C)c1O | i | i | i | i | i | . | . | .
CN(C)c1ccc(C(CNS(=O)(=O)c2ccc3ccccc3c2)N2CCOCC2)cc1 (centres undefined) | i | i | i | i | 5.2* | 5.0%* | i | i
CCn1c(SCC(=O)OC2CCCCC2)nc2ccccc2c1=O | i | i | i | i | 5.5* | 14%* | i | i
COc1ccc(N(CC(=O)NCCSCc2ccc(C)cc2)S(=O)(=O)c2ccccc2)cc1 | i | i | i | i | i | . | . | .
O=S(=O)(/N=C(\Sc1ccc(Cl)cc1)c1ccccc1)c1ccccc1 | i | i | i | i | i | i | i | 18%*
COc1cccc(/C=C/c2[nH]c(=O)[nH]c(=O)c2[N+](=O)[O-])c1O | i | i | i | i | 5.3* | 17%* | i | i
CC(=O)N1CCc2cc(S(=O)(=O)NC(C)c3ccccc3)ccc21 (centres undefined) | i | i | i | i | i | i | i | i
COc1ccc2c(c1)-c1nc(NC(=O)c3ccco3)sc1CC2 | i | i | i | i | 17* | 48%* | 59%* | i
COc1ccc(C(=O)N(C)Cc2ccon2)cc1OC1CCN(C(C)C)CC1 | i | i | i | i | i | . | . | .
CCCc1ccc(OCc2ccc(C(=O)O)o2)c(OC)c1 | i | i | i | i | i | . | . | .
SMILES | RGS4 pot | MrgX1 agonist | MrgX1 antag | MrgX1 PAM | RGS4 inh | RGS4 block valid | M3R Ca ctr | RGS4 inh ctr2
CCSc1nc2ccccc2n1C(=O)/C=C/c1ccc(OC)c(OC)c1 | i | i | i | i | 11* | 12%* | i | i
CC(=O)N1CCOc2ccc(S(=O)(=O)NCCc3ccc(Cl)cc3)cc21 | i | i | i | i | i | . | . | .
O=C(NCCSCc1ccco1)c1ccc(=O)[nH]c1 | i | i | i | i | i | . | . | .
O=C(CN1CCN(Cc2ccc(F)cc2)CC1)Nc1nc2ccccc2s1 | i | i | i | i | i | . | . | .
COc1cc(C2C(C#N)=C(N)Oc3cc(O)ccc32)cc2c1OCO2 (centres undefined) | i | i | i | i | 12* | 29%* | i | i
O=C(Cc1ccc(Cl)cc1)N1CCN(C(=O)c2ccco2)CC1 | i | i | i | i | i | . | . | .
O=C(Oc1ccc(NC(=O)c2cc3c(cc2Br)OCO3)cc1)c1ccccc1 | i | i | i | i | i | . | . | .
CCC(=O)OCCNc1cc(Sc2nccn2C)c2nonc2c1[N+](=O)[O-] | i | i | i | i | i | . | i | i
CN(C)C=Nc1nonc1-c1ccccc1 | i | i | i | i | i | . | . | .
CCOC(=O)c1sc(NC(=O)c2cccs2)cc1C | i | i | i | i | i | . | . | .
COc1ccc(NC(=O)/C(Cl)=C(/Cl)S(=O)(=O)Cc2ccc(C)cc2)cn1 | i | . | . | . | 12* | 24%* | i | 7.5%*
CCOC(=O)c1ccc(N2C(=O)c3n[nH]c(-c4ccco4)c3C2c2ccc([N+](=O)[O-])cc2)cc1 (centres undefined) | i | i | i | i | i | i | i | i
CC(C)c1cc(NCCOCCO)n2c(nc3ccccc32)c1C#N | i | i | i | i | i | . | . | .
Cc1ccc(S(=O)(=O)NCC(=O)N(CC(=O)NCC2CCCO2)Cc2ccccc2Cl)cc1 (centres undefined) | i | i | i | i | i | . | . | .
COC(=O)CC1C(=O)NCCN1C(=S)Nc1ccccc1Cl (centres undefined) | i | i | i | i | i | . | . | .
O=C(/C=C/c1ccc(NC(=O)c2ccccc2-c2ccccc2C(=O)O)cc1)c1ccccc1 | i | i | i | i | 28* | 60%* | i | 13%*
COc1ccc(C(=O)/C=C2/C(=O)Nc3ccccc32)cc1 | i | i | i | i | 7* | 16%* | i | i

Bioassay records (PubChem BioAssay)
